Results as given in the EternaBench riboswitch data.

Test system: MS2 coat protein
Assay: apparent Kd, MS2 coat protein; higher = weaker binding; RNA-MaP array; theophylline 2 mM where present
Outline: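 On Illumina sequencing-chip clusters, designs were transcribed by stalled E. coli RNA polymerase and titrated with SNAP-549-labelled MS2 coat protein (0.7 or 1.5 nM, doubling to 3 µM), without and then with constant ligand, in 100 mM Tris-HCl pH 7.5, 80 mM KCl, 4 mM MgCl2, BSA, DTT, yeast tRNA and Tween-20. Apparent Kd is the median of filtered per-cluster curve fits to green signal normalised to red-channel RNA signal and control-cluster median Fmax.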

[1] = designed as: OFF switch for theophylline, no ligand
[2] = ligand present: theophylline, designed as: OFF switch for theophylline
[3] = designed as: ON switch for theophylline, no ligand
[4] = ligand present: theophylline, designed as: ON switch for theophylline

Sequence	apparent Kd [1] [nM]	apparent Kd [2] [nM]	apparent Kd [3] [nM]	apparent Kd [4] [nM]
AUACACCUCGUCCAGGCAAUCUUUAGUGAUACCAGCUAACUCCGUGGCCCUUGGCAGCACAUGAGGAUCACCCAUGUGCGACAUC	11.1	11.8	–	–
UAUAUGGUGAUGGAUACCAGCAGAGAAAACGUUUAUCCUAACAUGAGGAUCACCCAUGUAUGCCCUUGGCAGCUGUUGUUAUAUA	37.9	29.7	–	–
AAUUAAUUAACCGAUACCAGCCAACCAAAACAUGAGGAUCACCCAUGUAAGAAGAAGGGUGGCCCUUGGCAGCGGUUAAUUAAUU	–	–	27.8	9.07
GGUGUAUCCAUCGAUACCAGCCACCACCGAUAGACCACAUGAGGAUCACCCAUGUUGGGUGGCCCUUGGCAGCGGUGGCUGUGCC	–	–	317	172
UUACGAGGCUAUCCACUUUGAUUUUGUGAUACCAGAAUAAUUUUAUUCCCUUGGCAGCAUGACAUGAGGAUCACCCAUGUGUCUU	–	–	38	61.7
AGACAUGAGGAUCACCCAUGUAGUACGGAUACCAGAUCCAGAUUUAUCCCUUGGCAGCUGUGGUACAGCGUUGCAACGCUCCUAG	17.5	17.5	–	–
AUCGUACCUGAUGAUACCAGCAUGUGCUCGUAACAUGAGGAUCACCCAUGUGAUCAGUGAUGCCCUUGGCAGCAUGAUCGGUGCA	–	–	169	19.3
UUUGAUAGGACAGAUACCAGCGUGUUGUAGAACAUGAGGAUCACCCAUGUAGUGAUCAAGCGCCCUUGGCAGCUGGUUUGUUAGG	–	–	170	82.6
UACAUGAGGAUCACCCAUGUGGCGGAUGAUACCAGUAUGGUGACAUACCCUUGGCAGCAUGCUAUGAGGAUCACCCAUGUGUGCA	85.3	166	–	–
GCACCAGGUACGGAUACCAGCUAUAGGUACAUGUCAGGACAUGAGGAUCACCCAUGUGGUAGCCCUUGGCAGCUGUACCUGGUGC	17.4	27.2	–	–
AUCGUACCUGGUGAUACCAGCAAUUGCUCGUGACAUGAGGAUCACCCAUGUGACCAGUGAUGCCCUUGGCAGCAUGGUCGGUGCA	–	–	68.7	27.2
UACAUGAGGAUCACCCAUGUAUGAAUAGAUACCAGCGAAAAUAAGCGCCCUUGGCAGCUAGUGAAUAAAGGGUGGGUAAAAUAAU	9.18	19.9	–	–
UACAUGAGGAUCACCCAUGUAUACAUGGAUACCAGCGACAAUGGGCGCCCUUGGCAGCUAGUGGAUGGAGGGUGGCCACAGUACU	70.2	71.8	–	–
AAAGAUACCAGAGAUACCAGCCAAAAUUAAAAUAAAACCUCACAUGAGGAUCACCCAUGUGGCCCUUGGCAGCUCCCUUGGCAGC	12.5	53.7	–	–
ACGUCAACCCUUAUGUUGAUGCAAGACGAUACCAGCCUGGAUACAGGCCCUUGGCAGCGUCAACAUGAGGAUCACCCAUGUAAUA	–	–	82.8	118
AUCGUACCUGAUGAUACCAGCAUGUGAUCGUAACAUGAGGAUCACCCAUGUAAUCAGUGAUGCCCUUGGCAGCAUGAUCGGUACA	–	–	97.7	20.5
UGUUUUAAAAGUGAUACCAGACAAACAUGAGGAUCACCCAUGUAACAUGAGAGAUAAUAAGUCCCUUGGCAGCACAUAAUUAGUA	–	–	31.8	26.4
UGACAUUGCUGCGAUACCAGACAUGAGGAUCACCCAUGUACCAAGGUACGAAAAUAACAUGUCCCUUGGCAGCGCAGCAAUGUCU	12.6	254	–	–
UGUAACAUGAGGAUCACCCAUGUGCACGAUACCAGCUUAUUGAUAGGCCCUUGGCAGCGUAUGCGGAAGCUGUAUAAUAUAUAUC	–	–	11.3	12.7
CAAACAUGAGGAUCACCCAUGUAAUCAGAUACCAGUGACGAAAGUCACCCUUGGCAGCUGAGUACAUUAGUUCUAAGGUGUUUGA	44.6	50.2	–	–
AGACAUGAGGAUCACCCAUGUAGCAUGGAUACCAGAUGUAGAUUAGUCCCUUGGCAGCUGUGGUGAAGUGAUGCAUUGCUCCUAG	63.2	61.6	–	–
UGGUUUGUGAUGGAUACCAGCAGAGAAAACGUUUAUCCUAACAUGAGGAUCACCCAUGUAUGCCCUUGGCAGCUGUUGUGGGCUG	36	38.9	–	–
AUUGGGUUAUCAGAUACCAGACUAUUCUAGACAUGAGGAUCACCCAUGUAUUGGGUUUUCGUCCCUUGGCAGCUGUUAAGUUUAA	–	–	167	113
AACAUGAGGAUCACCCAUGUCAUGUUGGAUACCAGCCAAUAAUAAGGCCCUUGGCAGCUAUAGAUCGAUGAUCCAUGAGGAUCAC	34.5	25.3	–	–
UUUGCACAUGAGGAUCACCCAUGUACAGAUACCAGCCUCAUCUACGGCCCUUGGCAGCUGAGACAAUGGUGACAUGAUGGGCUUU	12.1	32.6	–	–
